Assay [1] concerns Aspergillus flavus. The assay is described as follows: Antifungal activity against Aspergillus flavus using 1 x 10^5 spore/100 uL assessed as 99.5% fungal killing of original inoculum after 72 hrs by microdilution method. The class given is functional. In general terms: In broth dilution the organism is exposed to a series of concentrations in liquid medium.
In assay [2] the test system is Curvularia australiensis. The assay is described as follows: Antifungal activity against Drechslera australiensis using 1 x 10^5 spore/100 uL after 72 hrs by microdilution method. In kind it is functional.
Another assay deals with Escherichia coli. The assay is described as follows: Antibacterial activity against Escherichia coli using 1 x 10^4 CFU/ml inoculum after 24 hrs by microdilution method. In kind it is functional.
In the next assay the test system is Salmonella typhi. The assay is described as follows: Antibacterial activity against Salmonella typhi using 1 x 10^4 CFU/ml inoculum after 24 hrs by microdilution method. In kind it is functional, Salmonella enterica subsp. enterica serovar Typhi.
The test system of the next assay is Staphylococcus aureus. The assay is described as follows: Antibacterial activity against Staphylococcus aureus using 1 x 10^4 CFU/ml inoculum after 24 hrs by microdilution method. In kind it is functional.
The test system of assay [3] is Trichoderma viride. The assay is described as follows: Antifungal activity against Trichoderma viride using 1 x 10^5 spore/100 uL after 72 hrs by microdilution method. The class given is functional.
A further assay concerns Pseudomonas aeruginosa. The assay is described as follows: Antibacterial activity against Pseudomonas aeruginosa using 1 x 10^4 CFU/ml inoculum after 24 hrs by microdilution method. In kind it is functional.
The test system of assay [4] is Aspergillus niger. The assay is described as follows: Antifungal activity against Aspergillus niger using 1 x 10^5 spore/100 uL after 72 hrs by microdilution method. In kind it is functional.
Assay [5] deals with Aspergillus niger. The assay is described as follows: Antifungal activity against Aspergillus niger using 1 x 10^5 spore/100 uL assessed as 99.5% fungal killing of original inoculum after 72 hrs by microdilution method. The class given is functional.
Assay [6] deals with Aspergillus flavus. The assay is described as follows: Antifungal activity against Aspergillus flavus using 1 x 10^5 spore/100 uL after 72 hrs by microdilution method. The class given is functional.
Assay [7] has as its system Aspergillus fumigatus. The assay is described as follows: Antifungal activity against Aspergillus fumigatus using 1 x 10^5 spore/100 uL after 72 hrs by microdilution method. In kind it is functional.
For assay [8], the system named is Aspergillus fumigatus. The assay is described as follows: Antifungal activity against Aspergillus fumigatus using 1 x 10^5 spore/100 uL assessed as 99.5% fungal killing of original inoculum after 72 hrs by microdilution method. In kind it is functional.
A short description of assay [9]: Antifungal activity against Trichoderma reesei using 1 x 10^5 spore/100 uL after 72 hrs by microdilution method. The class given is functional. The gist of the method:
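Spores washed from malt agar cultures with sterile 0.85% saline plus 0.1% Tween 80, adjusted to about 1.0×10^5 per 100 µl well. Compounds from a 1 mg/ml DMSO stock were serially diluted in malt broth with inoculum in 96-well plates and incubated 72 h at 28 °C. MIC is the lowest concentration with no visible growth under a binocular microscope. DMSO served as negative control.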

Assay [10] relates to Curvularia australiensis. The assay is described as follows: Antifungal activity against Drechslera australiensis using 1 x 10^5 spore/100 uL assessed as 99.5% fungal killing of original inoculum after 72 hrs by microdilution method. The class given is functional.
A short description of assay [11]: Antifungal activity against Trichoderma reesei using 1 x 10^5 spore/100 uL assessed as 99.5% fungal killing of original inoculum after 72 hrs by microdilution method. The class given is functional.
A further assay concerns Bacillus cereus. The assay is described as follows: Antibacterial activity against Bacillus cereus using 1 x 10^4 CFU/ml inoculum after 24 hrs by microdilution method. In kind it is functional.
Another assay concerns Bacillus thuringiensis. The assay is described as follows: Antibacterial activity against Bacillus thuringiensis using 1 x 10^4 CFU/ml inoculum after 24 hrs by microdilution method. The class given is functional.
In another assay the test system is Bacillus subtilis. The assay is described as follows: Antibacterial activity against Bacillus subtilis using 1 x 10^4 CFU/ml inoculum after 24 hrs by microdilution method. The class given is functional.
In assay [12] the test system is Trichoderma viride. The assay is described as follows: Antifungal activity against Trichoderma viride using 1 x 10^5 spore/100 uL assessed as 99.5% fungal killing of original inoculum after 72 hrs by microdilution method. The class given is functional.

Structures are written as SMILES. Where only a bound is given, the exact number is not on record here.

For the molecule `COc1ccc(/C(C)=N/NC(=O)C2=C(O)c3ccccc3S(=O)(=O)N2C)cc1`, the MFC in the assay on Aspergillus flavus [1] came out at 170 ×10⁻² umol; in the assay with Aspergillus niger [5], 180.7 ×10⁻² umol; in the assay on Aspergillus fumigatus [8], 149.5 ×10⁻² umol; with Curvularia australiensis [10], 159.9 ×10⁻² umol; in [11] it was 158 ×10⁻² µmol; in the assay with Trichoderma viride [12], 158.4 ×10⁻² umol. Moreover, the MIC was 80 ×10⁻² umol against Curvularia australiensis [2]; 27.9 ×10⁻² umol against Escherichia coli; 32.4 ×10⁻² umol in the assay on Salmonella typhi; 26.3 ×10⁻² umol against Staphylococcus aureus; 79.2 ×10⁻² umol against Trichoderma viride [3]; 29.2 ×10⁻² umol in the assay on Pseudomonas aeruginosa. The MIC was 87.2 ×10⁻² umol in the assay with Aspergillus niger [4]; 86.1 ×10⁻² umol in the assay with Aspergillus flavus [6]; 77.6 ×10⁻² umol in the assay with Aspergillus fumigatus [7]; 78.9 ×10⁻² µmol in assay [9]; 7.9 ×10⁻² umol in the assay with Bacillus cereus; 7.8 ×10⁻² umol in the assay on Bacillus thuringiensis. This molecule also came in with an MIC in the assay on Bacillus subtilis of 7.6 ×10⁻² umol.
Regarding `C/C(=N\NC(=O)C1=C(O)c2ccccc2S(=O)(=O)N1C)c1ccc(I)cc1`, the MFC in the assay on Aspergillus flavus [1] turned out to be 190.7 ×10⁻² umol; with Aspergillus niger [5], 198.4 ×10⁻² umol; in the assay on Aspergillus fumigatus [8] it was 159.8 ×10⁻² umol; in the assay on Curvularia australiensis [10] it was 150.6 ×10⁻² umol; in assay [11], 123 ×10⁻² µmol; with Trichoderma viride [12], 139.2 ×10⁻² umol. In addition, the MIC in the assay with Curvularia australiensis [2] is recorded as 74 ×10⁻² umol; with Escherichia coli it was 29.3 ×10⁻² umol; against Salmonella typhi it was 33.2 ×10⁻² umol; against Staphylococcus aureus, 28 ×10⁻² umol; against Trichoderma viride [3], 71.1 ×10⁻² umol; against Pseudomonas aeruginosa it was 30.5 ×10⁻² umol. Also, the MIC with Aspergillus niger [4] came out at 91.4 ×10⁻² umol; with Aspergillus flavus [6] it was 89.8 ×10⁻² umol; against Aspergillus fumigatus [7], 81.9 ×10⁻² umol; in assay [9] it was 70.1 ×10⁻² µmol; with Bacillus cereus, 9 ×10⁻² umol; with Bacillus thuringiensis it was 9.2 ×10⁻² umol. The molecule also yielded an MIC in the assay on Bacillus subtilis of 9.3 ×10⁻² umol.
`C/C(=N\NC(=O)C1=C(O)c2ccccc2S(=O)(=O)N1)c1ccc(N)cc1`: the MFC in the assay on Aspergillus flavus [1] was determined as 175.9 ×10⁻² umol; in the assay on Aspergillus niger [5] it was 177.5 ×10⁻² umol; with Aspergillus fumigatus [8] it was 150.1 ×10⁻² umol; in the assay with Curvularia australiensis [10], 129.5 ×10⁻² umol; in [11], 138 ×10⁻² µmol; in the assay with Trichoderma viride [12], 142.8 ×10⁻² umol. Besides, the MIC in the assay on Curvularia australiensis [2] is given as 70 ×10⁻² umol; against Escherichia coli it was 22.9 ×10⁻² umol; against Salmonella typhi, 27.7 ×10⁻² umol; in the assay with Staphylococcus aureus, 20.5 ×10⁻² umol; against Trichoderma viride [3], 71.3 ×10⁻² umol; against Pseudomonas aeruginosa, 24.5 ×10⁻² umol. Moreover, the MIC was 83.8 ×10⁻² umol in the assay with Aspergillus niger [4]; 82.9 ×10⁻² umol in the assay on Aspergillus flavus [6]; 74 ×10⁻² umol with Aspergillus fumigatus [7]; 70.3 ×10⁻² µmol in [9]; 6.2 ×10⁻² umol in the assay on Bacillus cereus; 6.1 ×10⁻² umol against Bacillus thuringiensis. In the assay on Bacillus subtilis, the MIC was 6 ×10⁻² umol.
`COc1cccc(/C(C)=N/NC(=O)C2=C(O)c3ccccc3S(=O)(=O)N2)c1`: the MFC is 198.4 ×10⁻² umol in the assay with Aspergillus flavus [1]; 176.3 ×10⁻² umol in the assay on Aspergillus niger [5]; 181.2 ×10⁻² umol in the assay on Aspergillus fumigatus [8]; 162.7 ×10⁻² umol in the assay with Curvularia australiensis [10]; 161 ×10⁻² µmol in [11]; 149.9 ×10⁻² umol with Trichoderma viride [12]. In addition, the MIC against Curvularia australiensis [2] was 82 ×10⁻² umol; in the assay with Escherichia coli it was 25.6 ×10⁻² umol; against Salmonella typhi, 29.3 ×10⁻² umol; in the assay on Staphylococcus aureus, 24.5 ×10⁻² umol; with Trichoderma viride [3] it was 80.7 ×10⁻² umol; in the assay with Pseudomonas aeruginosa, 26.7 ×10⁻² umol. In addition, the MIC stood at 90.1 ×10⁻² umol against Aspergillus niger [4]; 92.7 ×10⁻² umol against Aspergillus flavus [6]; 85.9 ×10⁻² umol with Aspergillus fumigatus [7]; 80 ×10⁻² µmol in assay [9]; 7.2 ×10⁻² umol in the assay with Bacillus cereus; 7.7 ×10⁻² umol with Bacillus thuringiensis. In the assay with Bacillus subtilis, the MIC came out at 7.5 ×10⁻² umol.
In the case of `C/C(=N\NC(=O)C1=C(O)c2ccccc2S(=O)(=O)N1C)c1ccccc1O`, the MFC is more than 200 ×10⁻² umol in the assay on Aspergillus flavus [1]; more than 200 ×10⁻² umol with Aspergillus niger [5]; more than 200 ×10⁻² umol with Aspergillus fumigatus [8]; more than 200 ×10⁻² umol with Curvularia australiensis [10]; more than 200 ×10⁻² µmol in assay [11]; more than 200 ×10⁻² umol in the assay with Trichoderma viride [12]. The MIC with Curvularia australiensis [2] is reported as more than 100 ×10⁻² umol; in the assay on Escherichia coli it was 19.6 ×10⁻² umol; in the assay on Salmonella typhi it was 22.3 ×10⁻² umol; against Staphylococcus aureus it was 17.7 ×10⁻² umol; against Trichoderma viride [3] it was more than 100 ×10⁻² umol; against Pseudomonas aeruginosa it was 20.2 ×10⁻² umol. In addition, the MIC in the assay with Aspergillus niger [4] was more than 100 ×10⁻² umol; with Aspergillus flavus [6], more than 100 ×10⁻² umol; against Aspergillus fumigatus [7], more than 100 ×10⁻² umol; in assay [9] it was more than 100 ×10⁻² µmol; in the assay with Bacillus cereus, 4 ×10⁻² umol; against Bacillus thuringiensis, 4 ×10⁻² umol. In addition, the MIC against Bacillus subtilis amounted to 4.2 ×10⁻² umol.
For the molecule `C/C(=N\NC(=O)C1=C(O)c2ccccc2S(=O)(=O)N1C)c1ccc(N)cc1`, the MFC in the assay with Aspergillus flavus [1] came to 166.3 ×10⁻² umol; with Aspergillus niger [5], 167 ×10⁻² umol; in the assay on Aspergillus fumigatus [8] it was 151.6 ×10⁻² umol; in the assay on Curvularia australiensis [10] it was 133.7 ×10⁻² umol; in assay [11], 136 ×10⁻² µmol; in the assay on Trichoderma viride [12] it was 142 ×10⁻² umol. The MIC against Curvularia australiensis [2] is 69.8 ×10⁻² umol; in the assay with Escherichia coli, 22.4 ×10⁻² umol; with Salmonella typhi, 27.5 ×10⁻² umol; against Staphylococcus aureus it was 20.4 ×10⁻² umol; in the assay on Trichoderma viride [3], 71.1 ×10⁻² umol; in the assay with Pseudomonas aeruginosa, 24.3 ×10⁻² umol. In addition, the MIC in the assay with Aspergillus niger [4] came out at 83.7 ×10⁻² umol; against Aspergillus flavus [6] it was 82.9 ×10⁻² umol; against Aspergillus fumigatus [7], 73.6 ×10⁻² umol; in [9], 68 ×10⁻² µmol; in the assay on Bacillus cereus, 6.2 ×10⁻² umol; with Bacillus thuringiensis, 6.3 ×10⁻² umol. In addition, in the assay with Bacillus subtilis, the MIC was found to be 6.2 ×10⁻² umol.
Regarding `C/C(=N\NC(=O)C1=C(O)c2ccccc2S(=O)(=O)N1C)c1ccc(F)cc1F`, the MFC in the assay with Aspergillus flavus [1] was found to be 149.4 ×10⁻² umol; with Aspergillus niger [5], 143.6 ×10⁻² umol; with Aspergillus fumigatus [8], 140.1 ×10⁻² umol; in the assay on Curvularia australiensis [10], 144.2 ×10⁻² umol; in assay [11] it was 130 ×10⁻² µmol; in the assay with Trichoderma viride [12] it was 143 ×10⁻² umol. The MIC was 72.1 ×10⁻² umol with Curvularia australiensis [2]; 28.9 ×10⁻² umol in the assay on Escherichia coli; 33.1 ×10⁻² umol in the assay with Salmonella typhi; 27.6 ×10⁻² umol against Staphylococcus aureus; 72.1 ×10⁻² umol with Trichoderma viride [3]; 30.5 ×10⁻² umol in the assay with Pseudomonas aeruginosa. Moreover, the MIC came to 76.5 ×10⁻² umol against Aspergillus niger [4]; 76.3 ×10⁻² umol with Aspergillus flavus [6]; 69.6 ×10⁻² umol against Aspergillus fumigatus [7]; 68.4 ×10⁻² µmol in [9]; 7.5 ×10⁻² umol with Bacillus cereus; 8 ×10⁻² umol in the assay with Bacillus thuringiensis. In the assay on Bacillus subtilis, this molecule returned an MIC of 7.8 ×10⁻² umol.
